# Experimental data published in article PMC3045600 (Nucleic Acids Research, 2010).
# “And” between values parts separate entries of the source, which are not always exact repeats. Identical values can stand only once. Like-named read-outs stand apart in the source and are kept apart here.
# Tests used:
# [1] = target: T1, bacteriophage T4 DNA polymerase (gp43 exo−) (Enterobacteria phage T4, UniProt P04415, D219A); format: biochemical; details: 150 µM dXTP, then 500 µM dGTP, quenched at 180 s; 13/20SP-mer
# T1 sequence (P04415 1-898 D219A): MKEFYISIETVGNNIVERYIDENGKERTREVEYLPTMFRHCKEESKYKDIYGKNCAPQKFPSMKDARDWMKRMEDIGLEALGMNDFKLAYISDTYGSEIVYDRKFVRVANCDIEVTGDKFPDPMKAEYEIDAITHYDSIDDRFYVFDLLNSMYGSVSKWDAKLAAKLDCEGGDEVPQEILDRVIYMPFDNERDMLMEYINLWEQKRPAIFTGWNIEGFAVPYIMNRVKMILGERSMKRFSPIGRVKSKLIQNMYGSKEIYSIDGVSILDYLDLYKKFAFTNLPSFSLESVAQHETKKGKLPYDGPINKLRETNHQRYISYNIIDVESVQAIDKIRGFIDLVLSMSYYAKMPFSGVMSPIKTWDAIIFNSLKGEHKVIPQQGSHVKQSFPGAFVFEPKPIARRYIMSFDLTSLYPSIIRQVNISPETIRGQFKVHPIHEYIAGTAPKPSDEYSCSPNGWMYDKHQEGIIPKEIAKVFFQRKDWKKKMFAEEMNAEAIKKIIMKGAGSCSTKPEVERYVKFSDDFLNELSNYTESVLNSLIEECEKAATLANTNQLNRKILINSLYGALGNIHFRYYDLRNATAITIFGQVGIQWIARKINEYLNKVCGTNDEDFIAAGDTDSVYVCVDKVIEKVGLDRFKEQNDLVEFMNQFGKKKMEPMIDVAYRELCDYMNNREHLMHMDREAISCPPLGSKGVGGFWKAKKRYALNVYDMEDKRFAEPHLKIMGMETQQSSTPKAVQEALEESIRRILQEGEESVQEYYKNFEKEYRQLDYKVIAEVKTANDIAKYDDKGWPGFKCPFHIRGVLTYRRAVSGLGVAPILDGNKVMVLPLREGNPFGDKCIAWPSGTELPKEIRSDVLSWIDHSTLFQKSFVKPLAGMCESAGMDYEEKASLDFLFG
# Outline: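 Exonuclease-deficient T4 gp43 (D219A), 500 nM, with 250 nM 5′-32P-labelled 13/20SP-mer, in 25 mM Tris–OAc pH 7.5, 150 mM KOAc, 10 mM 2-mercaptoethanol and 10 mM Mg2+ at 25°C. Test nucleotide (150 µM) was inserted for 5 min, then 500 µM dGTP was added. Reactions were quenched with 350 mM EDTA and resolved on 20% sequencing gels. Extended versus non-extended primer was quantified by phosphorimaging, corrected for the zero point.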
# [2] = target: T2, exonuclease-deficient bacteriophage T4 DNA polymerase (gp43 exo−) (Enterobacteria phage T4, UniProt P04415, D219A); details: blunt end DNA, cited from earlier work; for Kd: read-out: Kd, app
# T2 sequence (P04415 1-898 D219A): T1 sequence (P04415 1-898 D219A)
# [3] = target: T2, exonuclease-deficient bacteriophage T4 DNA polymerase (gp43 exo−); details: double abasic site, cited from earlier work; for Kd: read-out: Kd, app
# [4] = target: T2, exonuclease-deficient bacteriophage T4 DNA polymerase (gp43 exo−); details: opposite thymine, cited from earlier work; for Kd: read-out: Kd, app
# [5] = target: T2, exonuclease-deficient bacteriophage T4 DNA polymerase (gp43 exo−); details: single abasic site, cited from earlier work; for Kd: read-out: Kd, app
# [6] = target: T1, bacteriophage T4 DNA polymerase (gp43 exo−); details: previously demonstrated; cited from earlier work
smiles,measurement,setting,value
O=P(O)(O)OP(=O)(O)OP(=O)(O)OC[C@H]1O[C@@H](n2ccc3cc(-c4ccccc4)ccc32)C[C@@H]1O [5-PhITP],Extension beyond the nucleotide paired opposite an abasic site,[1],does not extend
same,kpol,[2],0.007 ± 0.004 s⁻¹
same,"kpol/Kd, app",[2],160 M⁻¹ s⁻¹
same,Kd,[2],45 ± 8 µM
same,kpol,[3],45 ± 3 s⁻¹
same,"kpol/Kd, app",[3],3 750 000 M^−1 s^−1
same,Kd,[3],12 ± 2 µM
same,kpol,[4],0.16 ± 0.01 s⁻¹
same,"kpol/Kd, app",[4],6400 M⁻¹ s⁻¹
same,Kd,[4],25 ± 7 µM
same,Kd,[5],14 ± 3 µM
same,kpol,[5],53 s⁻¹ and 53 ± 4 s⁻¹
Nc1nc2c(ncn2[C@H]2C[C@H](O)[C@@H](COP(=O)(O)OP(=O)(O)OP(=O)(O)O)O2)c(=O)[nH]1 [dGTP],Extension beyond the nucleotide paired opposite an abasic site,[6],extends beyond
Nc1ncnc2c1ncn2[C@H]1C[C@H](O)[C@@H](COP(=O)(O)OP(=O)(O)OP(=O)(O)O)O1 [dATP],Extension beyond the nucleotide paired opposite an abasic site,[1],showed extension beyond the abasic site
same,kpol,[3],0.55 ± 0.05 s⁻¹
same,"kpol/Kd, app",[3],3500 M⁻¹ s⁻¹
same,Kd,[3],157 ± 28 µM
same,kpol,[4],100 ± 10 s⁻¹
same,"kpol/Kd, app",[4],10 000 000 M^−1 s^−1
same,Kd,[4],10 ± 2 µM
same,Kd,[5],35 ± 5 µM
same,kpol,[5],0.15 ± 0.01 s⁻¹
same,"kpol/Kd, app",[5],4300 M⁻¹ s⁻¹
same,Extension beyond the nucleotide paired opposite an abasic site,[6],extends beyond
O=[N+]([O-])c1ccc2c(ccn2C2CC(O)C(COP(=O)(O)OP(=O)(O)OP(=O)(O)O)O2)c1 (stereo not shown) [5-NITP],Extension beyond the nucleotide paired opposite an abasic site,[1],does not extend
same,kpol,[2],0.015 ± 0.004 s⁻¹
same,"kpol/Kd, app",[2],710 M⁻¹ s⁻¹
same,Kd,[2],21 ± 8 µM
same,kpol,[3],70 ± 6 s⁻¹
same,"kpol/Kd, app",[3],3 890 000 M^−1 s^−1
same,Kd,[3],18 ± 5 µM
same,kpol,[4],0.9 ± 0.1 s⁻¹
same,"kpol/Kd, app",[4],100 000 M^−1 s^−1
same,Kd,[4],9 ± 1 µM
same,Kd,[5],18 ± 3 µM
same,kpol,[5],126 s⁻¹ and 126 ± 7 s⁻¹
same,"kpol/Kd, app",[5],7 000 000 M^−1 s^−1
